Measured values gathered from unrelated publications.
Each line is one published result; the experiments were not run side by side.
Target: Calcium-dependent protein kinase 1 (CDPK1, Plasmodium falciparum, UniProt P62344)

SMILES | assay | setting | quantity | result
CNC(=O)[C@@H]1CC[C@@H](n2c(-c3ccc4cnccc4c3)nc3ccc(C(=O)NCc4cccc(C(N)=O)c4)cc32)C1 | binding, competition with immobilised ligand | 1 µM | remaining binding | 99%
FC(F)(F)Oc1cccc(-c2cnc3ccc(-c4ccncc4)nn23)c1 | binding, competition with immobilised ligand | 5 µM | remaining binding | 4.5%
O=C(NCC1CCOCC1)c1n[nH]cc1NC(=O)c1c(F)cccc1F | binding, competition with immobilised ligand | 1 µM | remaining binding | 83%
COc1cnc(Nc2cccc(S(N)(=O)=O)c2)nc1N1CCN(c2ccccc2)CC1 | binding, competition with immobilised ligand | 1 µM | remaining binding | 86%
c1cncc(-c2cccc(Nc3nccc(NC4CCCCC4)n3)c2)c1 | binding, competition with immobilised ligand | 10 µM | remaining binding | 24%
Nc1ncnc2occ(-c3ccc(NC(=O)Nc4cc(C(F)(F)F)ccc4F)cc3)c12 | cell-free assay, inhibitor | 20 µM | remaining signal | 1.2%
COc1ccnn2ncc(-c3ccnc(N(C)C)n3)c12 | binding | 1 µM | remaining binding | 81%
Nc1ncc2c(n1)-c1c([nH]c3ccc(C#CC4CC4)cc13)CCCC2 | binding, competition with immobilised ligand | 1 µM | remaining binding | 79%
Cc1nn(C)cc1-c1nc2c(N3CCN(Cc4ccc(Cl)cc4)CC3)c(Cl)cnc2[nH]1 | binding, competition with immobilised ligand | 1 µM | remaining binding | 100%
C=CC(=O)N1CCC(C(=O)NCC(=O)N2CCN(c3nc(-c4cnc(N)nc4C(F)F)nc(N4CCOCC4)n3)CC2)CC1 | binding, competition with immobilised ligand | 1 µM | remaining binding | 81%
Cc1ccc(C(=O)Nc2ccc(CN3CCN(C)CC3)c(C(F)(F)F)c2)cc1C#Cc1cnc2cccnn12 | enzyme activity, inhibitor | 23.5 nM | remaining activity | 16%
C[C@@H]1CCN(c2nccc(-c3cnn4ncccc34)n2)C1 | binding | 1 µM | remaining binding | 85%
O=C(Nc1c[nH]nc1C(=O)NC1CCNCC1)c1cc(F)cc(F)c1 | binding, competition with immobilised ligand | 1 µM | remaining binding | 89%
N[C@@H]1CCN(c2nccc(-c3cnn4ncccc34)n2)C1 | binding | 1 µM | remaining binding | 91%
CCN1CCN(Cc2ccc(C(=O)Nc3ccc(C)c(Oc4ccc5c(c4)CC(=O)N5)c3)cc2C(F)(F)F)CC1 | binding, competition with immobilised ligand | 1 µM | remaining binding | 68%
